Many of the other results were omitted from the sample, so hits are more common in it than they were.
S1P4 ag: S1P4 receptor agonists, primary screen, cell-based; Sphingosine 1-phosphate receptor 4 (Homo sapiens), O95977; S1P4-expressing cell line, agonist reporter assay; activation, % at 4.98 µM; hit rate 0.35% among 220,000; AID 1509, 2009; in the data active = activation above about 11%
Lmaj promast: Leishmania major promastigote growth inhibition, primary screen; Leishmania major promastigotes, resazurin fluorescence viability; inhibition, % at 10 µM; hit rate 9% among 200,000; AID 1063, 2008; in the data active = inhibition above about 50%;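 also: promastigotes grown with compound for 44 hours at 28 °C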
S1P3 antagonist: S1P3 receptor antagonists, primary screen, cell-based | AID 485, 2006 | CHO S1P3 NFAT-BLA reporter, FRET fluorescence, antagonist mode | hit rate 0.27% among 170,000 | inhibition, % at 4.98 µM;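 active = inhibition above the plate cutoff, the mean inhibition of test wells on that plate plus 3 SD, cut at about 28% in these data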;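 also: cells challenged with S1P at its EC80 of 0.8 µM; blue over green emission ratio from cleaved BLA substrate after 4 h stimulation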
S1P4 antagonist: S1P4 receptor antagonists, primary screen, cell-based | Sphingosine 1-phosphate receptor 4 (Homo sapiens), O95977 | S1P4-expressing cells, antagonist mode, reporter read-out | inhibition, % at 4.98 µM | hit rate 0.26% among 220,000 | AID 1510, 2009; in the data active = inhibition above about 29%
Mdm2 ligase inh: MDM2-luciferase reporter signal enhancers, primary screen, MDM2 E3 ligase inhibitor project, cell-based, luminescence, 1536-well. signal enhancement, % at 5 µM. hit rate 0.11% among 210,000. E3 ubiquitin-protein ligase Mdm2 (Homo sapiens), Q00987. cell-based MDM2 ubiquitination luciferase reporter, 2 h; 0 = plate control, 100 = twice control, blank-subtracted;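 active = signal enhancement of 30% or more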;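 also: luminescence tracks abundance of the self-degrading MDM2-luciferase fusion protein; higher signal means inhibition of MDM2 E3 ligase activity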
Target sequence (Q00987 whole entry, looked up, the tested form may be a part): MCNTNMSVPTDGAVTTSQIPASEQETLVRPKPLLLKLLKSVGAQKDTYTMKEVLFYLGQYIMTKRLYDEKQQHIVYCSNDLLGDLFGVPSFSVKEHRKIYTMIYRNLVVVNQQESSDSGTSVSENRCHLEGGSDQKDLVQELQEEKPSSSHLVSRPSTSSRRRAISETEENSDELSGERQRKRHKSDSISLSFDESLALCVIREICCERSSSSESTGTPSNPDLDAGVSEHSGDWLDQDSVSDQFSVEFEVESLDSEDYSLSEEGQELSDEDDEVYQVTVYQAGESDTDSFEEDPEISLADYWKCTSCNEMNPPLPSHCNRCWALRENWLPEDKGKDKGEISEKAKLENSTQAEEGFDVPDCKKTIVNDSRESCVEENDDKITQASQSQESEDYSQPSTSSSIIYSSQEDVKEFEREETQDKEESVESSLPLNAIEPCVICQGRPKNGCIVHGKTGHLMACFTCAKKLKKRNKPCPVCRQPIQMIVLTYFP
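Timing – 2 h compound exposure at 37 °C · Assay system – mammalian cells stably expressing self-ubiquitinating, self-degrading MDM2 E3–luciferase fusion · Amount – 2000 cells seeded into each well · Measure – % luminescence enhancement versus blank-corrected plate control mean · Measured by – SteadyLite luminescence, 15 min reagent step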
Of the large screens only hits and unclear results are named; the others gave an inactive call.

COc1ccc(C(=O)C2=NN(C(C)=O)CC2c2ccco2)cc1 (stereo not given)	none
CCCN1CCN(C(=S)Nc2ccccc2C(F)(F)F)CC1	none
CSc1nnc(-c2cc[n+](C)cc2)n1CCO	none
Cc1cc(C)c(C#N)c(Nc2ccc3c(c2)OCCO3)n1	none
Cc1ccc(NC(=O)Cn2c(=O)oc3cc(S(=O)(=O)N4CCC(C)CC4)ccc32)cc1C	none (no result: S1P3 antagonist)
CC1CCCC(NC(=O)COC(=O)c2cccc(NS(=O)(=O)/C=C/c3ccccc3)c2)C1C (stereo not given)	Lmaj promast 53
CCc1ccccc1NC(=O)NC1CC2CCC(C1)N2Cc1cccs1 (stereo not given)	Lmaj promast 76 (no result: S1P3 antagonist)
O=C1NCCN1CCNS(=O)(=O)c1ccc2ccccc2c1	none
COC(=O)c1ccc(NC(=O)c2ccc(CN3CCOCC3)cc2)cc1	none
CCOc1ccc(C(c2nnnn2Cc2ccccc2)N2CCN(C(=O)c3ccco3)CC2)cc1 (stereo not given)	none (no result: Mdm2 ligase inh)
COc1ccc(-n2cc(CNCCCn3ccnc3)c(-c3cccc(F)c3)n2)cc1	Lmaj promast 100
CC(=O)NC(NC(=S)Nc1ccc(S(N)(=O)=O)cc1)C(Cl)(Cl)Cl (stereo not given)	none (no result: Lmaj promast)
Cc1ccc(N2CC(=O)Nc3c(oc4nc(-c5ccccc5)cc(C)c34)C2=O)cc1	none (no result: Lmaj promast)
O=C(Nc1cccc(NC(=O)c2ccco2)c1)c1ccc2c(c1)OCO2	Lmaj promast 81.0
CCC(C)NC(=O)CC(c1ccccc1)c1cc(C)ccc1O (stereo not given)	none
O=C(Nc1ccc2c(c1)OCCO2)c1ccco1	none
Cc1cccc(/C(N)=N/OC(=O)N2CCOCC2)c1	Lmaj promast 56 (no result: S1P3 antagonist)
Cc1ccc(C)c(NC(=O)Cn2nnc(C(=O)NCc3cccs3)c2N)c1	none (no result: S1P3 antagonist)
CCCOc1ccc(NC(=O)CC2C(=O)N(CC)C(=S)N2CCCN2CCN(Cc3ccccc3)CC2)cc1 (stereo not given)	Lmaj promast 99
O=C1/C(=C/c2ccccc2[N+](=O)[O-])COc2ccccc21	Lmaj promast 100 (no result: Mdm2 ligase inh)
OCCNCCCCOc1cccc(Br)c1	Lmaj promast 89
CCC(=O)c1ccc(-c2ccccc2)cc1	none
COc1cccc(/C=C/C(=O)OCC(=O)Nc2ccc(N3CCOCC3)cc2)c1OC	none
CN(CC(=O)O)Cc1nc2ccccc2[nH]1	none (no result: S1P3 antagonist)
COc1ccccc1N1CCN(C(=S)Nc2ccc(S(=O)(=O)N3CCOCC3)cc2)CC1	Lmaj promast 71
CC(C)Oc1ccc(C(=O)CCN2CCCCC2)cc1	Lmaj promast 90 (no result: S1P3 antagonist)
O=c1cc(CN2CCC(Cc3ccccc3)CC2)nc2sccn12	Lmaj promast 88
CCOC(=O)c1cccnc1SCC(=O)Nc1ccc(C)cc1	none (no result: Mdm2 ligase inh)
O=C(Oc1cccc2cccnc12)c1cccc([N+](=O)[O-])c1	none
COc1cc(/C=C2\SC(c3ccc(C)cc3)=NC2=O)ccc1O	Lmaj promast 99.7 (no result: S1P3 antagonist)
O=C(NCCCCc1ccccc1)c1ccccc1Cl	none
COc1cc(CNCCC2CCOC(C)(C)C2)ccc1O (stereo not given)	Lmaj promast 57
O=C(NCCSCc1ccc(Cl)cc1Cl)c1ccc(CN2CCOCC2)cc1	Lmaj promast 89.4 (no result: S1P3 antagonist)
CCC1=NC(c2ccccc2OC)N(O)C1(C)C (stereo not given)	none
CCC(C)(C)n1nnnc1CN(Cc1ccco1)Cc1cc2cc3c(cc2[nH]c1=O)OCO3	none
CCCCCn1cnc2c(sc3nc4c(cc32)CSC(C)(C)C4)c1=O	none
O=C(CSc1nc2ccccc2o1)N1c2ccccc2Sc2ccccc21	Lmaj promast 82
CC(C)(C)c1nc(SCC(=O)Nc2nc3c(s2)CCCC3)c2ccccc2n1	Lmaj promast 80 (no result: S1P3 antagonist)
Cc1cc(C=O)c(C)n1-c1cc(C(F)(F)F)ccc1N1CCOCC1	Lmaj promast 93.7 (no result: S1P3 antagonist)
O=C1C(Cl)=C(N2CCN(Cc3ccccc3)CC2)C(=O)N1Cc1ccccc1	Lmaj promast 92 (no result: S1P3 antagonist)
CCOc1ccc(-n2c(SCc3ccc(C(=O)OC)o3)nc3c(c2=O)SCC3)cc1	Lmaj promast 83.1 (no result: S1P3 antagonist)
O=C(N/N=C/c1cccn1-c1ccc([N+](=O)[O-])cc1)c1cccnc1	none (no result: Lmaj promast)
COc1ccc(CCNC(=O)C(C(=O)c2ccccc2)n2cc(Cl)ccc2=O)cc1OC (stereo not given)	Lmaj promast 55
CC(=O)Nc1ccc(NC(=O)c2ccc(C3SCC(=O)N3CCc3ccccc3)cc2)cc1 (stereo not given)	none
CC(=O)CSc1nc2ccccc2o1	none (no result: S1P3 antagonist, Mdm2 ligase inh)
Cc1nc2cc(NC(=O)Nc3cccc4ccccc34)ccc2n1C	none
CCNC(=O)Nc1ccc(-n2nc(C)c(C(=O)OCC)c2C)nc1	none
CN(C)CCNC(=O)COc1cccc(Cl)c1	none
CCN1CCN(C(=S)Nc2ccc(Cl)c(Cl)c2)CC1	Lmaj promast 84
O=C(NCCN1CCOCC1)c1ccc(=O)n(Cc2ccc(Cl)cc2)c1	none
O=C(Nc1ccc(S(=O)(=O)N2CCCCC2)cc1)c1ccc(CN2CCc3ccccc3C2)cc1	Lmaj promast 99.1 (no result: S1P3 antagonist)
COc1ccc(CN2CCN(S(=O)(=O)c3ccc(C)cc3)CC2)cc1Br	Lmaj promast 68 (no result: S1P3 antagonist)
COCCCn1c(SCc2ccccc2)nc2cc(OC)c(OC)cc2c1=N	Lmaj promast 64 (no result: S1P3 antagonist)
CN(C)S(=O)(=O)N1CCC(CO)(Cc2cccc(C(F)(F)F)c2)CC1	none
CNCCCOc1cccc(Oc2ccccc2)c1	Lmaj promast 99
Cc1ccc2c(Cl)cc(Cl)c(OCC(=O)Nc3cccc(S(N)(=O)=O)c3)c2n1	Lmaj promast 71
O=C(CSc1nc(-c2cccs2)cc(C(F)(F)F)n1)NCCCn1ccnc1	none (no result: Mdm2 ligase inh)
COc1ccc(NC(=O)CN(c2ccc([N+](=O)[O-])cc2)S(=O)(=O)c2ccccc2)c(OC)c1	Lmaj promast 75
Cn1ncc2c(=O)n(CC(=O)NC34CC5CC(CC(C5)C3)C4)cnc21	none (no result: S1P3 antagonist)
N=c1c2c(-c3ccccc3)c(-c3ccccc3)n(Cc3ccccc3)c2ncn1CCCn1ccnc1	Lmaj promast 100.4 (no result: S1P3 antagonist)
CC(C)(C)NC(=S)NC(=O)C12CC3CCC(CC(C3)C1)C2	none
CCCOC(=O)/C=C/c1c(C)[nH]c(=O)[nH]c1=O	none
COc1cc(OC)cc(-c2cc3nc(C)c(CCC(=O)NC(C)CCc4ccco4)c(C)n3n2)c1 (stereo not given)	Lmaj promast 100
